Blank lines part the entries; values can stand above or below the molecule they belong to.
Key:
[1] = Inhibition of mitochondrial complex 1 in bovine heart mitochondria assessed as effect on rate of NADH oxidation; design: species or system Bos taurus
In short: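 Bovine heart submitochondrial particles (45 µg/mL final) in 50 mM K₂HPO₄ pH 7.4 with 0.4 µM antimycin A and 2 mM KCN. Inhibitor at varying concentrations preincubated 4 min, then 100 µM decyl ubiquinone and 50 µM NADH added. NADH oxidation followed at 340 nm, 37 °C, 120 s; IC50 is concentration giving 50% inhibition.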

Lung [2] = assay: Biodistribution in Sprague-Dawley rat lung at 15 uCi, iv after 30 mins; format: ADME, organism-based; conditions: in vivo, 0.5 h
In short: (§1)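 Male Sprague–Dawley rats (300–400 g) anesthetized with sodium pentobarbital 50 mg/kg ip; left femoral vein cannulated; about 15 µCi radiotracer in 0.3 mL 10% ethanol saline given iv. Killed in CO₂ at 30 or 120 min (n = 3 per time point); tissues weighed and gamma-counted. Counts decay-corrected, net dose from syringe and catheter residues subtracted; expressed as %ID/g ± SD.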

Lung [3] = assay: Biodistribution in Sprague-Dawley rat lung at 15 uCi, iv after 120 mins; format: ADME, organism-based; conditions: in vivo, 2 h; in short: as §1
[4] = Ratio of drug uptake in heart to liver of Sprague-Dawley rat at 15 uCi, iv after30 mins; format: ADME, organism-based; conditions: in vivo, 0.5 h
In short: (§2)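 Same rat protocol: pentobarbital-anesthetized male SD rats (300–400 g), about 15 µCi iv in 10% ethanol saline via femoral vein, three animals per point, gamma counting of weighed tissues with decay correction. Ratios formed from heart %ID/g over blood, lung, liver or femur %ID/g at 30 min post injection.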

Femur [5] = assay: Biodistribution in Sprague-Dawley rat femur at 15 uCi, iv after 30 mins; format: ADME, organism-based; conditions: in vivo, 0.5 h; in short: as §1
[6] = Ratio of drug uptake in heart to femur of Sprague-Dawley rat at 15 uCi, iv after30 mins; format: ADME, organism-based; conditions: in vivo, 0.5 h; in short: as §2
[7] = Ratio of drug uptake in heart to blood of Sprague-Dawley rat at 15 uCi, iv after 30 mins; format: ADME, organism-based; conditions: heart and blood (heart-to-blood ratio), read-out: Activity; in short: as §2
Blood [8] = assay: Biodistribution in Sprague-Dawley rat blood at 15 uCi, iv after 120 mins; format: ADME, organism-based; conditions: in vivo, 2 h; in short: as §1
Femur [9] = assay: Biodistribution in Sprague-Dawley rat femur at 15 uCi, iv after 120 mins; format: ADME, organism-based; conditions: in vivo, 2 h; in short: as §1
[10] = Ratio of drug uptake in heart to lung of Sprague-Dawley rat at 15 uCi, iv after30 mins; format: ADME, organism-based; conditions: in vivo, 0.5 h; in short: as §2
Blood [11] = assay: Biodistribution in Sprague-Dawley rat blood at 15 uCi, iv after 30 mins; format: ADME, organism-based; conditions: in vivo, 0.5 h; in short: as §1
Liver [12] = assay: Biodistribution in Sprague-Dawley rat liver at 15 uCi, iv after 120 mins; format: ADME, organism-based; conditions: in vivo, 2 h; in short: as §1
Liver [13] = assay: Biodistribution in Sprague-Dawley rat liver at 15 uCi, iv after 30 mins; format: ADME, organism-based; conditions: in vivo, 0.5 h; in short: as §1
Heart [14] = assay: Biodistribution in Sprague-Dawley rat heart at 15 uCi, iv after 120 mins; format: ADME, organism-based; conditions: in vivo, 2 h; in short: as §1
Heart [15] = assay: Biodistribution in Sprague-Dawley rat heart at 15 uCi, iv after 30 mins; format: ADME, organism-based; conditions: in vivo, 0.5 h; in short: as §1

SMILES: CCCCCCCCCCSC1N=CN(C(C)(C)C)C(=O)C1Cl (stereo not drawn)
IC50 [1]: > 4000 nM

Drug uptake (Lung [2]): 0.1 % ID/g
Drug uptake (Lung [3]): 0.06 % ID/g
Activity [4]: 2.62
Drug uptake (Femur [5]): 2.91 % ID/g
Activity [6]: 0.4
Kp at 0.5 h [7]: 13.2
Drug uptake (Blood [8]): 0.04 % ID/g
Drug uptake (Femur [9]): 3.91 % ID/g
Activity [10]: 11.41
Drug uptake (Blood [11]): 0.09 % ID/g
Drug uptake (Liver [12]): 0.4 % ID/g
Drug uptake (Liver [13]): 0.44 % ID/g
Drug uptake (Heart [14]): 1.14 % ID/g
Drug uptake (Heart [15]): 1.15 % ID/g
SMILES: CC(F)COc1ccc(COc2cnn(C(C)(C)C)c(=O)c2Cl)cc1 (stereo not drawn)
IC50 [1]: 8 nM

SMILES: Cc1c(SCc2ccc(C(C)(C)C)cc2)oc2ccccc2c1=O
IC50 [1]: 52 nM

Drug uptake (Lung [2]): 0.79 % ID/g
Drug uptake (Lung [3]): 0.22 % ID/g
Activity [4]: 1.11
Drug uptake (Femur [5]): 1.23 % ID/g
Activity [6]: 0.89
Kp at 0.5 h [7]: 6.05
Drug uptake (Blood [8]): 0.06 % ID/g
Drug uptake (Femur [9]): 3 % ID/g
Activity [10]: 1.37
Drug uptake (Blood [11]): 0.18 % ID/g
Drug uptake (Liver [12]): 0.39 % ID/g
Drug uptake (Liver [13]): 0.98 % ID/g
Drug uptake (Heart [14]): 1.24 % ID/g
Drug uptake (Heart [15]): 1.05 % ID/g
SMILES: CCC(CF)Oc1ccc(COc2cnn(C(C)(C)C)c(=O)c2Cl)cc1 (stereo not drawn)
IC50 [1]: 16 nM

SMILES: CC(C)(C)c1ccc(CSc2cnn(C(C)(C)C)c(=O)c2CF)cc1
IC50 [1]: 250 nM

Drug uptake (Lung [2]): 0.18 % ID/g
Drug uptake (Lung [3]): 0.14 % ID/g
Activity [4]: 1.78
Drug uptake (Femur [5]): 1.14 % ID/g
Activity [6]: 1.98
Kp at 0.5 h [7]: 20.8
Drug uptake (Femur [9]): 2.38 % ID/g
Activity [10]: 12.49
Drug uptake (Blood [11]): 0.11 % ID/g
Drug uptake (Liver [12]): 0.63 % ID/g
Drug uptake (Liver [13]): 1.27 % ID/g
Drug uptake (Heart [14]): 2.14 % ID/g
Drug uptake (Heart [15]): 2.25 % ID/g
SMILES: CC(F)CCc1ccc(COc2cnn(C(C)(C)C)c(=O)c2Cl)cc1 (stereo not drawn)
IC50 [1]: 10 nM

Drug uptake (Lung [2]): 0.24 % ID/g
Drug uptake (Lung [3]): 0.08 % ID/g
Activity [4]: 0.77
Drug uptake (Femur [5]): 0.65 % ID/g
Activity [6]: 2
Kp at 0.5 h [7]: 9.27
Drug uptake (Blood [8]): 0.07 % ID/g
Drug uptake (Femur [9]): 0.76 % ID/g
Activity [10]: 5.4
Drug uptake (Blood [11]): 0.15 % ID/g
Drug uptake (Liver [12]): 0.55 % ID/g
Drug uptake (Liver [13]): 1.7 % ID/g
Drug uptake (Heart [14]): 0.86 % ID/g
Drug uptake (Heart [15]): 1.31 % ID/g
SMILES: CC(C)(C)n1ncc(OCc2ccc(OCCCF)cc2)c(Cl)c1=O
IC50 [1]: 47 nM

Drug uptake (Lung [2]): 0.01 % ID/g
Drug uptake (Lung [3]): 0.18 % ID/g
Activity [4]: 1.45
Drug uptake (Femur [5]): 0.43 % ID/g
Activity [6]: 6.84
Kp at 0.5 h [7]: 60.7
Drug uptake (Blood [8]): 0.04 % ID/g
Drug uptake (Femur [9]): 1.16 % ID/g
Activity [10]: 14.93
Drug uptake (Blood [11]): 0.11 % ID/g
Drug uptake (Liver [12]): 0.62 % ID/g
Drug uptake (Liver [13]): 2.03 % ID/g
Drug uptake (Heart [14]): 2.99 % ID/g
Drug uptake (Heart [15]): 2.94 % ID/g
SMILES: CC(C)(C)n1ncc(OCc2ccc(CCCCF)cc2)c(Cl)c1=O
IC50 [1]: 15 nM

SMILES: CC(C)(C)n1ncc(OCc2ccc(-c3ccccc3)cc2)c(Cl)c1=O
IC50 [1]: 31 nM

SMILES: CC(C)(C)c1ccc(CCOc2ncnc3ccccc23)cc1 [FENAZAQUIN]
IC50 [1]: 90 nM

SMILES: CC(C)(C)c1ccc(CSc2cnn(C(C)(C)C)c(=O)c2Cl)cc1 [PYRIDABEN]
IC50 [1]: 8 nM

SMILES: CC(C)(C)n1ncc(OCc2ccc3ncccc3c2)c(Cl)c1=O
IC50 [1]: 221 nM

SMILES: CC(C)(C)c1ccc(COc2cnn(C(C)(C)C)c(=O)c2Cl)cc1
IC50 [1]: 64 nM

Drug uptake (Lung [2]): 0.15 % ID/g
Drug uptake (Lung [3]): 0.13 % ID/g
Activity [4]: 1.7
Drug uptake (Femur [5]): 0.23 % ID/g
Activity [6]: 4.6
Kp at 0.5 h [7]: 12.7
Drug uptake (Blood [8]): 0.1 % ID/g
Drug uptake (Femur [9]): 0.78 % ID/g
Activity [10]: 7.33
Drug uptake (Blood [11]): 0.08 % ID/g
Drug uptake (Liver [12]): 0.44 % ID/g
Drug uptake (Liver [13]): 0.64 % ID/g
Drug uptake (Heart [14]): 1.6 % ID/g
Drug uptake (Heart [15]): 1.09 % ID/g
SMILES: [2H]C([2H])(Oc1cnn(C(C)(C)C)c(=O)c1Cl)c1ccc(COC([2H])([2H])C([2H])([2H])F)cc1
IC50 [1]: 28 nM

SMILES: CCCCOc1ccc(COc2cnn(C(C)(C)C)c(=O)c2Cl)cc1
IC50 [1]: 27 nM

SMILES: [18F]CCCCc1ccc(CCOc2ncnc3ccccc23)cc1
IC50 [1]: 11 nM

SMILES: CC(C)(C)n1ncc(OCc2ccccc2)c(Cl)c1=O
IC50 [1]: 850 nM

SMILES: CC(C)(C)n1ncc(OCc2ccc3ccccc3c2)c(Cl)c1=O
IC50 [1]: 60 nM

SMILES: CC(C)(C)c1ccc(CSc2cnn(C(C)(C)C)c(=O)c2F)cc1
IC50 [1]: 279 nM

SMILES: Cc1c(SCc2ccc(CCCC[18F])cc2)oc2ccccc2c1=O
IC50 [1]: 9 nM

SMILES: CCCCc1ccc(COc2cnn(C(C)(C)C)c(=O)c2Cl)cc1
IC50 [1]: 17 nM

Drug uptake (Lung [2]): 0.21 % ID/g
Drug uptake (Lung [3]): 0.28 % ID/g
Activity [4]: 2.74
Drug uptake (Femur [5]): 0.45 % ID/g
Activity [6]: 7.51
Kp at 0.5 h [7]: 30
Drug uptake (Blood [8]): 0.19 % ID/g
Drug uptake (Femur [9]): 0.75 % ID/g
Activity [10]: 16.05
Drug uptake (Blood [11]): 0.11 % ID/g
Drug uptake (Liver [12]): 0.55 % ID/g
Drug uptake (Liver [13]): 1.25 % ID/g
Drug uptake (Heart [14]): 3.47 % ID/g
Drug uptake (Heart [15]): 3.41 % ID/g
SMILES: CC(C)(C)n1ncc(OCc2ccc(COCCF)cc2)c(Cl)c1=O [FLURPIRIDAZ]
IC50 [1]: 11 nM

SMILES: CC(C)(C)c1ccc(CCOc2cnn(C(C)(C)C)c(=O)c2Cl)cc1
IC50 [1]: 711 nM

SMILES: Cc1c(SCc2ccc(C(C)(C)C)cc2)cnn(C(C)(C)C)c1=O
IC50 [1]: 21 nM

SMILES: C=C(C)[C@H]1Cc2c(ccc3c2O[C@@H]2COc4cc(OC)c(OC)cc4[C@@H]2C3=O)O1 [ROTENONE]
IC50 [1]: 16 nM

SMILES: CC(C)(C)c1ccc(CNc2cnn(C(C)(C)C)c(=O)c2Cl)cc1
IC50 [1]: 4000 nM

From ChEMBL document CHEMBL1150282, “Synthesis and biological evaluation of pyridazinone analogues as potential cardiac positron emission tomography tracers” (J Med Chem, 2008)
